Assay results from the EternaBench riboswitch data.

Tested on: MS2 coat protein
Assay: apparent Kd, MS2 coat protein; higher = weaker binding; RNA-MaP array; FMN 200 µM where present
Summary of the method: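 Stalled E. coli RNA polymerase transcribed each design on Illumina sequencing-chip clusters. The clusters were titrated with SNAP-549-labelled MS2 coat protein, starting at 0.7 or 1.5 nM and doubling up to 3 µM, first without ligand and then with constant ligand, in 100 mM Tris-HCl pH 7.5, 80 mM KCl, 4 mM MgCl2, BSA, DTT, yeast tRNA and Tween-20. Green signal was normalised to red-channel RNA signal and to the control-cluster median Fmax. The apparent Kd is the median of filtered binding-curve fits made for each cluster.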

[1] = designed as: OFF switch for flavin mononucleotide, no ligand
[2] = ligand present: flavin mononucleotide, designed as: OFF switch for flavin mononucleotide
[3] = designed as: ON switch for flavin mononucleotide, no ligand
[4] = ligand present: flavin mononucleotide, designed as: ON switch for flavin mononucleotide

Row | Sequence | apparent Kd [1] [nM] | apparent Kd [2] [nM] | apparent Kd [3] [nM] | apparent Kd [4] [nM]
1 | AACCGACAUGAGGAUCACCCAUGUAAGGAUAUCCACGGACAACGCCAUAGUUGCCGGCGGAGAAGGUGCGUGGU | 26 | 46 |  | 
2 | UCAUUUCAGUAAGGAUAUUAAUUCAUGACGAUACAUGAGGAUCACCCAUGUUAAGAAGGUACUAAUACAAAUAAUGCAUUGUUC | 12.4 | 11.2 |  | 
3 | GUCGGAAACGACAAAAGUACCCGAGCAGAAGGGUGAAAACAUGAGGAUCACCCAUGUAAAUAAUCACAGGAUAUGCUCGGGUAC |  |  | 6.09 | 4.43
4 | UUAAAUCAUGUAGGAUAUGCAUGGCGAAGCUACGCAGAAGGACAUGAGGAUCACCCAUGUUAUAGCGUCUGAGAACAGAUGCAA | 82.8 | 264 |  | 
5 | AAUGAGACCGCAGGAUAUCCACAUGAGGAUCACCCAUGUUCUCAGGUCGGAAGCACGACCUGCGAGGAGAAGGGCGACCUCAUA |  |  | 715 | 36.5
6 | UGGUACUUCGGAGGAUAUCAUGUAGAUACAUGAGGAUCACCCAUGUCGUACGAGAGUACGGAGAUUGAGAAGGCCGAAGUACCU |  |  | 31.2 | 16
7 | AGUUGAAGGUAGAAGGGUGACAUGAGGAUCACCCAUGUGCGAGCAUCGGACGAAGAUGGCUCGCCACAGGAUAUACCUUCAAUU |  |  | 41.2 | 44.4
8 | ACAUGAGGAUCACCCAUGUAUACAUAGGAUAUUGAGGAUCAGGGAUGUUUUACAGGAUAUGUCUACGAGAAGGAUGCAAGUACA |  |  | 33.5 | 28.6
9 | AAUCCACAUGAGGAUCACCCAUGUGAGGAUAUGAUACUAUGUACUUCGGUACAUAGUAUCAGAAGGCACGGAUC | 33.2 | 50.4 |  | 
10 | CUCGUGUUAGGAUAUCGUGGCUGGGCUGGGACGUCCGAUGGCGAGAAGGGACAUGAGGAUCACCCAUGUAAAAC | 28.6 | 27.6 |  | 
11 | GACGUGUGAGGAUAUCCGAUGCCGGUCCGGAAGGUUCGGGUGGAGAAGGCACAUGAGGAUCACCCAUGUGUAAG | 18 | 26.5 |  | 
12 | UGGAUGGUAUGAGGAUAUGCGCGCGAAACGCGCGCAGAAGGCAUGUCAAUAGACAUGAGGAUCACCCAUGUAUUAUCCAUCCAC |  |  | 192 | 13
13 | CUAGAUAUGUAAGGAUAUAUAGUGGAAUACACUAUAGAAGGUAUGUGAUAACAUGAGGAUCACCCAUGUCAUUGGAUAUCUAGA |  |  | 67.5 | 60.3
14 | UGGUACUAGGUAGGAUAUGGGAAGAUACAUGAGGAUCACCCAUGUUUAAGAAUGCCGAGAGGCAACUAGAAGGCCCUAGUACCU |  |  | 652 | 78.9
15 | CUAAAUCAUGUAGGAUAUGCAUGGCGAAGCUACGCAGAAGGACAUGAGGAUCACCCAUGUCACUCCGUCUGCGUACAGACGGAG | 19.7 | 92.3 |  | 
16 | UGUCGGAGCAGAGGAUAUUACAUGAGGAUCACCCAUGUAAUAAAUGGAAGCUGGAAACAGCAAUGUAAGAAGGCUGCUCCGACA | 17.4 | 47.9 |  | 
17 | GCUGUCGCAUGAGGAUAUGGUCAGCUUUGCUGACCAGAAGGCAUGUCAAUAGACAUGAGGAUCACCCAUGUAGUUUGGGCGGCU |  |  | 985 | 99.2
18 | GCAGGGUAUGAGAAGGCAUAAUUUAUCUAACCACAUGAUUACAUGAGGAUCACCCAUGUUUCCAAUGAGGAUAUCAUACCGUGC | 8.05 | 7.54 |  | 
19 | AGCUGACGAGGAUAUACAUGAGGAUCACCCAUGUUGGUUCAGCGACUUCGGUCGCAAUGUAGAAGGCGUCAGCU | 450 | 327 |  | 
20 | CGAUGGUAUAUAGGAUAUCAUGUGCAAACAUGAGGAUCACCCAUGUAGGAACGUCAGUUCAAUAAUGAGAAGGAUAUACCAUCG |  |  | 35.1 | 10.9
21 | AUUUAUGUCAUAGGAUAUAUAAAUAAAUUUAUAACAUGAGGAUCACCCAUGUACUUGGGUAUUAGGUAGAAGGAUGAUAAGAAU |  |  | 572 | 254
22 | AGCUGUGGCCGAGGAUAUCUGUUUCAUAAAACCGAAAUAUAAUCGGACAUGAGGAUCACCCAUGUAGAGAAGGCGGUCUCAGCA | 16.6 | 14.9 |  | 
23 | UUAGAGGAUUGAGGAUAUGCAGAGAGAUUAUGCGCGUCGCGCACAUGAGGAUCACCCAUGUAAGAGCAGAAGGUAACUAUGAUC | 24.3 | 21.8 |  | 
24 | UGUUGUAUUACAGGAUAUCUAUUGUUUUUAUAUAGAGAAGGGUAUUCACAUGAGGAUCACCCAUGUAUAUACGAGGAAGUUGUG |  |  | 41.1 | 45.8
25 | GGGUACAUCGGAGGAUAUCAUGUAAAUACAUGAGGAUCACCCAUGUCGAUGGAGACAUCAGAGAUUGAGAAGGCCGAUGUACCG |  |  | 14.9 | 6.15
26 | UGUUCUAUGUAGAAGGCCCAUAUCUGUACUUAGGGAGGAUAUACAUGAGGAUCACCCAUGUGUAGAGCUGGUGGACUGGUCAGC | 16.5 | 37.2 |  | 
27 | GCUGGUCGAGGAUAUAUAUGACGUGCUUCGGCACGAAGAUCACAUGAGGAUCACCCAUGUAGAAGGUGACCAGC | 53.8 | 267 |  | 
28 | CGGCAAGUCACAGGAUAUGGUGAUGUACAUGAGGAUCACCCAUGUCCGUCUUCUCUCACAAGAUGCCAGAAGGGUGACCUCCGG |  |  | 760 | 131

Row | Sequence | apparent Kd [1] [nM] | apparent Kd [2] [nM] | apparent Kd [3] [nM] | apparent Kd [4] [nM]
29 | UAAUUAAGUGUGAGGAUAUGCUGGUCCUUGGAUCAGCAGAAGGCACAUGAGGAUCACCCAUGUAAUUUAUUUAU | 85.1 | 328 |  | 
30 | UGUAACUAGUAAGGAUAUACUAUUGAUUUAAUAGUAGAAGGUACAGUCUUUUGUAUAUCAUGUUUACAUGAGGAUCACCCAUGU |  |  | 10.4 | 7.77
31 | CCAACUGGAGGAUAUGCAGCGGCGGUCUCUUGGUUUGCAUUACAUGAGGAUCACCCAUGUAGAAGGCCGGUUGU | 117 | 201 |  | 
32 | GUAGCAUACCGAGGAUAUUCAUACCGAAAACGGACAUGAGGAUCACCCAUGUGGCGAAAGCCUUGGGAGAAGGCGGAAUGCUAC |  |  | 592 | 26.2
33 | GGAAAGUGAGGAUAUGGUAAUUUAAUUAUUAAUUAAUUAAUCCAGAAGGCACAUGAGGAUCACCCAUGUAAAGG | 35.9 | 61.4 |  | 
34 | GGUUGGCGAGGAUAUACAUGAGGAUCACCCAUGUGGUCCUGUGAAAAAAAAAACCUUUGUAGAAGGCGCGGGUC | 292 | 281 |  | 
35 | ACUUAUGAAGGAUAUACUGGCGACAUGCGCUCAACACGCGCACAUGAGGAUCACCCAUGUAGAAGGUCAAACAU | 27.5 | 45.5 |  | 
36 | CGGCAUCAUGUAGGAUAUGCGUGGCGAAGCUAUGCAGAAGGACAUGAGGAUCACCCAUGUCUUACUGUGCGUACACAGUUGCCG | 6.29 | 11.2 |  | 
37 | AUAGCUGGGAAGUAAACUCGUGCGGCAGAAGGGUGAUACUGGACAUGAGGAUCACCCAUGUGCACACAGGAUAUGCCCGCGAGC |  |  | 207 | 35
38 | AACAUACAUGAGGAUCACCCAUGUUCCGGCAGGCUAGGAUAUCAAUCGAAAGUGUUAUAAUGAGAAGGAGCAUAAA |  |  | 49 | 29.4
39 | GUAUUUAGAUAAGGAUAUAAGUCUAUGACAUGAGGAUCACCCAUGUGUGUUUUAGAAGGUAUUUGGGUAAUAUUGUUACAGUAA |  |  | 29.6 | 21.3
40 | CCGUAGCAAGGAUAUACAUGAGGAUCACCCAUGUGUGUCAGUGUGGGUAGACAUUAAUGUAGAAGGUGCGACUG | 64.8 | 161 |  | 
41 | ACAUAAUACGAGAAGGGAGUACAUGAGGAUCACCCAUGUGCUCAGAUGUACUCAGGAUAUCGGCUGACGCAAGGUUCAGGGAAU | 10.9 | 128 |  | 
42 | UUUUUAUUUGCAGGAUAUUGUAUUUUAUUACUUCAAGAAGGGCAUUACAUGAGGAUCACCCAUGUCUUCCUAUGGUUAACUAGU | 12.3 | 12 |  | 
43 | AUUAUUUAGUGAGGAUAUACAGAUAAAGAGAUUGUAGAAGGCACUUUCCUCAGGACAUGAGGAUCACCCAUGUGUUAAUAAGAU | 72.5 | 267 |  | 
44 | UUAUUAUAUGUAGGAUAUGCAUAUUAUUAUUGUGCAGAAGGACAUGAGGAUCACCCAUGUAUACUAUUAUUAUAUAUUAUAUAU | 10.8 | 13.6 |  | 
45 | GGACUGGACUAGAAGGGUGAUGCGCUCGCAGACACAGGAUAUAGUCACAUGAGGAUCACCCAUGUCGGUCCAAGUGAAGAAACU |  |  | 98.2 | 24.4
46 | CUCAUGUAAGGAUAUCUACGCGCUAAGGUGCGUCUAUCACAAGAGAAGGUACAUGAGGAUCACCCAUGUAAAGA | 103 | 127 |  | 
47 | UUCGUGCAGCUUUGUUGUACGCGUACAUGAGGAUCACCCAUGUAGGAUAUGGUACGCUUUGCGUGCUAGAAGGAUAUGGAGAGG | 13.2 | 15.4 |  | 
48 | UCAUUUAUCACAGGAUAUAUUAGUAUACAGUUGUUUGGCUCUUACAUAUUAAUAGAAGGGUGCAACAUGAGGAUCACCCAUGUA |  |  | 262 | 102
49 | AAAAUGUCAGGAUAUGCGAAGGCGUCUGACAGACGAGGAUUGCAGAAGGGACAUGAGGAUCACCCAUGUAAAAA | 50.6 | 126 |  | 
50 | CUUUUGGCAGGAUAUGCUUUUUUUGACAUGAGGAUCACCCAUGUGAUGCAGUUUGGGUUUGCAGAAGGGCCUGAGU | 98.1 | 131 |  | 
51 | GCCGAACAUGAGGAUCACCCAUGUCCGGGUAGUCAAGGAUAUGGGUAGGCAAUGCCGUGGCCAGAAGGUGGCUAUC |  |  | 97.6 | 30.9
52 | CAGAUCGGCGCAGGAUAUGUCGACAUGAGGAUCACCCAUGUAAACCUUGUCUGGUCCGGUGUGUGACAGAAGGGUGUCGGCCAU | 31.5 | 30.9 |  | 
53 | GUAGCAUACCGAGGAUAUUCAUAGAAUAAAUAAACAUGAGGAUCACCCAUGUGGCGAAAGCCUAGGGAGAAGGCGGAAUGCUAC |  |  | 183 | 20.3
54 | GGGAAACAUGAGGAUCACCCAUGUGAGGAUAUCGAAAAAAAAAAAAAAAAAAAAAAAACGAGAAGGCACACCGG | 71 | 110 |  | 
55 | CUGCGGUAGGAGAAGGACGGCGGGUUAUUUUCGUACAUGAGGAUCACCCAUGUAGGAUAUCCUACCUCAGGCGGCCUACUACAG | 19.9 | 30 |  | 
